Assay results taken from ChEMBL document CHEMBL3804820, “2-hydroxyisoquinoline-1,3(2H,4H)-diones (HIDs) as human immunodeficiency virus type 1 integrase inhibitors: Influence of the alkylcarboxamide substitution of position 4” (Eur J Med Chem, 2016).
Calls of active or inactive are those of the source. No cut-off for these calls is given here.

Experiments:
[1] = Cytotoxicity against human HepG2 cells assessed as reduction in mitochondrial membrane potential at 1 uM after 72 hrs by fluorescent image analysis relative to untreated control; assay type: cell-based; conditions: read-out: INH
Summary of the method: (§1)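 Contract in vitro cytotoxicity panel covering cell number, intracellular free calcium, nuclear size, membrane permeability and mitochondrial membrane potential. Compounds tested at 1.0, 30.0 and 100.0 µM; values are percentage change versus untreated control, and IC50 where derived.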

HepG2 [2] = assay: Cytotoxicity against human HepG2 cells assessed as increase in intracellular free calcium level at 100 uM after 72 hrs by fluorescent image analysis relative to untreated control; assay type: cell-based; conditions: hepg2, 72 h; summary of the method: as §1
HepG2 [3] = assay: Cytotoxicity against human HepG2 cells assessed as increase in membrane permeability at 1 uM after 72 hrs by fluorescent image analysis relative to untreated control; assay type: cell-based; conditions: hepg2, 72 h
[4] = Cytotoxicity against human HepG2 cells assessed as reduction in mitochondrial membrane potential at 30 uM after 72 hrs by fluorescent image analysis relative to untreated control; assay type: cell-based; conditions: read-out: INH; summary of the method: as §1
[5] = Cytotoxicity against human HepG2 cells assessed as reduction in nuclear size at 100 uM after 72 hrs by fluorescent image analysis relative to untreated control; assay type: cell-based; conditions: read-out: INH; summary of the method: as §1
HepG2 [6] = assay: Cytotoxicity against human HepG2 cells assessed as increase in membrane permeability at 100 uM after 72 hrs by fluorescent image analysis relative to untreated control; assay type: cell-based; conditions: hepg2, 72 h
HepG2 [7] = assay: Cytotoxicity against human HepG2 cells assessed as increase in intracellular free calcium level at 30 uM after 72 hrs by fluorescent image analysis relative to untreated control; assay type: cell-based; conditions: hepg2, 72 h; summary of the method: as §1
MDCK-II [8] = assay: Inhibition of human P-gp expressed in MDCK2-MDR1 cells assessed as reduction in calcien-AM efflux at 1 uM incubated for 20 mins by fluorimetry relative to control; assay type: cell-based
Summary of the method: (§2)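 P-gp efflux inhibition in MDR1-MDCKII cells with calcein AM substrate, tested up to 100.0 µM. Read as percentage inhibition of control.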

[9] = tested on: Human immunodeficiency virus 1; assay: Antiviral activity against HIV1 3B infected in human MT4 cells at 50 to 100 times antiviral EC50 added 1 to 25 hrs post infection assessed as time required for loss of inhibition of viral replication measured at 30 hrs post infection by p24 ELISA method; assay type: functional
MDCK-II [10] = assay: Inhibition of human P-gp expressed in MDCK2-MDR1 cells assessed as reduction in calcien-AM efflux at 100 uM incubated for 20 mins by fluorimetry relative to control; assay type: cell-based; summary of the method: as §2
[11] = Cytotoxicity against human HepG2 cells assessed as reduction in cell number at 1 uM after 72 hrs by fluorescent image analysis relative to untreated control; assay type: cell-based; conditions: read-out: INH; summary of the method: as §1
HepG2 [12] = assay: Cytotoxicity against human HepG2 cells assessed as increase in membrane permeability at 30 uM after 72 hrs by fluorescent image analysis relative to untreated control; assay type: cell-based; conditions: hepg2, 72 h
[13] = tested on: Human immunodeficiency virus 1; assay: Selectivity ratio of EC50 for raltegravir resistant HIV1 harboring integrase Q148H mutant infected in human MT4 cells to EC50 for wild type HIV1 infected in human MT4 cells; assay type: functional
Summary of the method: (§3)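 MT-4 cells were infected with 100–300 CCID₅₀ of virus stock (titrated in MT-4 cells) in the presence of 5-fold serial drug dilutions. EC₅₀ is the concentration giving 50% protection against virus-induced cytopathic effect, read by MTT reduction (MT-4/MTT assay). The value is the fold-change in EC₅₀ for each mutant strain relative to the wild-type HIV-1 strain.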

hERG (KCNH2) [14] = molecular target: T1, hERG (KCNH2) (Homo sapiens, UniProt Q12809); assay: in vitro; conditions: CHO-K1 cells expressing human ERG
T1 sequence (Q12809 whole entry): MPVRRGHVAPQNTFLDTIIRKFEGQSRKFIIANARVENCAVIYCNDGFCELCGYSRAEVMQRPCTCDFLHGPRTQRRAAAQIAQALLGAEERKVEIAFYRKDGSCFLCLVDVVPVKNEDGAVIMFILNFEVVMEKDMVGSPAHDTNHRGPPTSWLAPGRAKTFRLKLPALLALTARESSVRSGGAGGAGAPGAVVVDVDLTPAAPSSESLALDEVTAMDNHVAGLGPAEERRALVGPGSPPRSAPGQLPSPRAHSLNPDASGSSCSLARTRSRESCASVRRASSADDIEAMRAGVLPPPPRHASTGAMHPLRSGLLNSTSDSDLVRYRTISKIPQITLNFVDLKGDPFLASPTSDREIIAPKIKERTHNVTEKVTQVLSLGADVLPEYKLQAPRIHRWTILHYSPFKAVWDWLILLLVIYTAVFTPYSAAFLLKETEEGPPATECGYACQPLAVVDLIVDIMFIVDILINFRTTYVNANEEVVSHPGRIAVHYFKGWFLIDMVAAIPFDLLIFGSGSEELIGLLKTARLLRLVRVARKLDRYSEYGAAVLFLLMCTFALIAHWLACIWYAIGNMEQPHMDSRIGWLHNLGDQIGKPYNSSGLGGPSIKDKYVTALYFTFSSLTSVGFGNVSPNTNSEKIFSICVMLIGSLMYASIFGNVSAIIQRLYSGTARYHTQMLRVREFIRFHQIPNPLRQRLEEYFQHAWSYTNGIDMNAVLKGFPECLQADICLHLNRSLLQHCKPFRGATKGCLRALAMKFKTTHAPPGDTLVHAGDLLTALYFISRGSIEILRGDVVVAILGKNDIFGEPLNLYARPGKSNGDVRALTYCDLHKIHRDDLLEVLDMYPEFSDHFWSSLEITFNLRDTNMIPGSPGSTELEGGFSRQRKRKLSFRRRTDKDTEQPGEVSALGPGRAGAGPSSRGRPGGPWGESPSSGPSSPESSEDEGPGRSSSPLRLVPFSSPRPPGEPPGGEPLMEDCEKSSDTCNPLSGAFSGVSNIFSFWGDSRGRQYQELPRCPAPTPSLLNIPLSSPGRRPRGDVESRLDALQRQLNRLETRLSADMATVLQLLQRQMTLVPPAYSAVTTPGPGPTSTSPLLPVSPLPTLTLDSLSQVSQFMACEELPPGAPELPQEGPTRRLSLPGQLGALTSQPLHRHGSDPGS

MDCK-II [15] = assay: Inhibition of human P-gp expressed in MDCK2-MDR1 cells assessed as reduction in calcien-AM efflux at 30 uM incubated for 20 mins by fluorimetry relative to control; assay type: cell-based; summary of the method: as §2
CYP2C9 = CYP2C9 (Homo sapiens, UniProt P11712); assay: Inhibition of human recombinant CYP2C9 using MFC as substrate at 10 uM incubated for 40 mins by fluorimetry relative to control; assay type: ADME; conditions: recombinant CYP2C9, probe MFC
Sequence of CYP2C9 (P11712 whole entry, canonical isoform): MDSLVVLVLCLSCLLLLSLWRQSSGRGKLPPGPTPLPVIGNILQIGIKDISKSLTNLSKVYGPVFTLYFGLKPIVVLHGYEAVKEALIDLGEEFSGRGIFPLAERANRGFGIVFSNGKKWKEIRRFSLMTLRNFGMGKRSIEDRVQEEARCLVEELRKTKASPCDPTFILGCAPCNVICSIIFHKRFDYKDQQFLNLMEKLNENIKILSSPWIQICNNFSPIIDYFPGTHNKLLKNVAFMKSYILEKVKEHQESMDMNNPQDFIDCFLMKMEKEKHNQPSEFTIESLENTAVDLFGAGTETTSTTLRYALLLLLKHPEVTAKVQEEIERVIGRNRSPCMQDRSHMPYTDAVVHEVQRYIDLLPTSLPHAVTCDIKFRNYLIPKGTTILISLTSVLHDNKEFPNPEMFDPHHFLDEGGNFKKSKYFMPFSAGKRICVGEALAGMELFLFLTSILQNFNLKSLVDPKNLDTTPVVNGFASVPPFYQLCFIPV
Summary of the method: (§4)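 Recombinant CYP isoforms, each with its fluorogenic substrate: CYP1A2 and CYP2C19 with CEC, CYP2C9 and CYP2D6 with MFC, CYP3A4 with BFC. Read as percentage inhibition of control, standard contract assays.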

hERG (KCNH2) [16] = molecular target: T1, hERG (KCNH2); assay: in vitro; conditions: CHO-K1 cells expressing human ERG; remark: listed apart in the source
[17] = Cytotoxicity against human HepG2 cells assessed as reduction in cell number at 30 uM after 72 hrs by fluorescent image analysis relative to untreated control; assay type: cell-based; conditions: read-out: INH; summary of the method: as §1
CYP2C19 = CYP2C19 (Homo sapiens, UniProt P33261); assay: Inhibition of human recombinant CYP2C19 using CEC as substrate at 10 uM incubated for 50 mins by fluorimetry relative to control; assay type: ADME; conditions: recombinant CYP2C19, probe CEC; summary of the method: as §4
Sequence of CYP2C19 (P33261 whole entry): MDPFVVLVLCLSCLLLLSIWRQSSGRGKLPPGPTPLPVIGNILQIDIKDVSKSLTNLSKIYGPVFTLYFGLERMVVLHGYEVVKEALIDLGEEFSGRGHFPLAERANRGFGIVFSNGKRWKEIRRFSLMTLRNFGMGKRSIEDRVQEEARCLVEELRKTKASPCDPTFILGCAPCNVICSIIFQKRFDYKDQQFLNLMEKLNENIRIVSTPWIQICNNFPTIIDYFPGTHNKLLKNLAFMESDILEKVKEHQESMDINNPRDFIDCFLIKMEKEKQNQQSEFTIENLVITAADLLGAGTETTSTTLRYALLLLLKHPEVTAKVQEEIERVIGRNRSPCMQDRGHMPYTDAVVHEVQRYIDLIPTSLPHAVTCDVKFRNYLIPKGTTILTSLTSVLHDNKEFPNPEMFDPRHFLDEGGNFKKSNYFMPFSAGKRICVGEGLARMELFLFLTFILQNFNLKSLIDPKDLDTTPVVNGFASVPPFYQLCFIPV

[18] = Cytotoxicity against human HepG2 cells assessed as reduction in nuclear size at 1 uM after 72 hrs by fluorescent image analysis relative to untreated control; assay type: cell-based; conditions: read-out: INH; summary of the method: as §1
hERG (KCNH2) [19] = molecular target: T1, hERG (KCNH2); assay: in vitro; conditions: CHO-K1 cells expressing human ERG; remark: listed apart in the source
[20] = Cytotoxicity against human HepG2 cells assessed as reduction in cell number at 100 uM after 72 hrs by fluorescent image analysis relative to untreated control; assay type: cell-based; conditions: read-out: INH; summary of the method: as §1
HepG2 [21] = assay: Cytotoxicity against human HepG2 cells assessed as increase in intracellular free calcium level at 1 uM after 72 hrs by fluorescent image analysis relative to untreated control; assay type: cell-based; conditions: hepg2, 72 h; summary of the method: as §1
CYP1A2 = molecular target: T2, CYP1A2 (Homo sapiens, UniProt P05177); assay: Inhibition of human recombinant CYP1A2 using CEC as substrate at 10 uM incubated for 30 mins by fluorimetry relative to control; assay type: ADME; conditions: recombinant CYP1A2, probe CEC; summary of the method: as §4
T2 sequence (P05177 whole entry): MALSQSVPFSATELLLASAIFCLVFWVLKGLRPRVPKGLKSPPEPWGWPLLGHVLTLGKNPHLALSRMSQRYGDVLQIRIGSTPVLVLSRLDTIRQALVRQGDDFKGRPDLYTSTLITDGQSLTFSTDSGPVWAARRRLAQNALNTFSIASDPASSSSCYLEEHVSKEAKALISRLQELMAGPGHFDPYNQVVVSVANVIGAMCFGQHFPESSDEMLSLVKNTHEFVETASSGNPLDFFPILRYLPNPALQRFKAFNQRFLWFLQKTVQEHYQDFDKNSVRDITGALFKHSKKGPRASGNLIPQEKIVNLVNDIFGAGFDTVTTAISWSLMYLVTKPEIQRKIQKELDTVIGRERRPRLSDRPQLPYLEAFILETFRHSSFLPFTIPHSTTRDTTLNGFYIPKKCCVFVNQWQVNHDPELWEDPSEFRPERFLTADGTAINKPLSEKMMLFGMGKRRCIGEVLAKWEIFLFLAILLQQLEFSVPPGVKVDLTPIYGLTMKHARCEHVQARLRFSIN

CYP2D6 = CYP2D6 (Homo sapiens, UniProt P10635); assay: Inhibition of human recombinant CYP2D6 using MFC as substrate at 10 uM incubated for 40 mins by fluorimetry relative to control; assay type: ADME; conditions: recombinant CYP2D6, probe MFC; summary of the method: as §4
Sequence of CYP2D6 (P10635 whole entry): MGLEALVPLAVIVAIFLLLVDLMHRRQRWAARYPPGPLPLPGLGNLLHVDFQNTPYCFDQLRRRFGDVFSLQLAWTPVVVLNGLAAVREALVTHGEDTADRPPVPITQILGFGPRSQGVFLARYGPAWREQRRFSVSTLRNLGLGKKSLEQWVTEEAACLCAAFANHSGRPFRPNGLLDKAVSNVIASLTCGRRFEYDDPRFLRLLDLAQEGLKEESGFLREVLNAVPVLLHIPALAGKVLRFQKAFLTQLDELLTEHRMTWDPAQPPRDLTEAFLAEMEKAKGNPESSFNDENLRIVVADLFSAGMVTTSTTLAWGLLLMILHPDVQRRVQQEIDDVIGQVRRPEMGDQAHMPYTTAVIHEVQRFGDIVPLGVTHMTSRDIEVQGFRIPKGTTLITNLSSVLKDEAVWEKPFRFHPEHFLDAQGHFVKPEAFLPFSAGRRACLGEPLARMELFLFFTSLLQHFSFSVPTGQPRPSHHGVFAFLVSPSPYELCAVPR

[22] = Cytotoxicity against human HepG2 cells assessed as reduction in mitochondrial membrane potential at 100 uM after 72 hrs by fluorescent image analysis relative to untreated control; assay type: cell-based; conditions: read-out: INH; summary of the method: as §1
CYP3A4 = CYP3A4 (Homo sapiens, UniProt P08684); assay: Inhibition of human recombinant CYP3A4 using BFC as substrate at 10 uM incubated for 30 mins by fluorimetry relative to control; assay type: ADME; conditions: recombinant CYP3A4, probe BFC; summary of the method: as §4
Sequence of CYP3A4 (P08684 whole entry): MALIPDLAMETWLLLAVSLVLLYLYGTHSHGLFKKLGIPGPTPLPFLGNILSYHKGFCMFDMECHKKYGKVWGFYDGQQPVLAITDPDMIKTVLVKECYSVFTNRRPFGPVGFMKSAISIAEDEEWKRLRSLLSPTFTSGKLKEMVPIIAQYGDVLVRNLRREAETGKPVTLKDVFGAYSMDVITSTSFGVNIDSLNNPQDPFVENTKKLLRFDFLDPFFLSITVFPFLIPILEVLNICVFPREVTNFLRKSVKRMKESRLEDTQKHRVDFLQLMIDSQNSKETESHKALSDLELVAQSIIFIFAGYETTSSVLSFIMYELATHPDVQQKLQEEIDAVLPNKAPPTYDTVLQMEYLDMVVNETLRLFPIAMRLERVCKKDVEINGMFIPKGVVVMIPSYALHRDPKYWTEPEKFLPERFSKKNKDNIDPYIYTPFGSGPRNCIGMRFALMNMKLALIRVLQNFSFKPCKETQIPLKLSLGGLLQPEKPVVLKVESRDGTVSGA

[23] = tested on: Human immunodeficiency virus 1; assay: Selectivity ratio of EC50 for raltegravir resistant HIV1 harboring integrase N155H mutant infected in human MT4 cells to EC50 for wild type HIV1 infected in human MT4 cells; assay type: functional; summary of the method: as §3
[24] = tested on: Human immunodeficiency virus 1; assay: Selectivity ratio of EC50 for raltegravir resistant HIV1 harboring integrase G140S/Q148H double mutant infected in human MT4 cells to EC50 for wild type HIV1 infected in human MT4 cells; assay type: functional; summary of the method: as §3
[25] = Cytotoxicity against human HepG2 cells assessed as reduction in nuclear size at 30 uM after 72 hrs by fluorescent image analysis relative to untreated control; assay type: cell-based; conditions: read-out: INH; summary of the method: as §1

O=C(NCc1ccc(F)cc1)C1C(=O)N(O)C(=O)c2ccccc21 (stereo not given)
cytotoxicity at 72 h, 1 µM [1]: 11.8%
Activity (HepG2 [2]): 29.9%
Activity (HepG2 [3]): -0.5%
cytotoxicity at 72 h, 30 µM [4]: -21.2%
cytotoxicity at 72 h, 100 µM [5]: 18.7%
Activity (HepG2 [6]): 41.2%
Activity (HepG2 [7]): 9.6%
inhibition (MDCK-II [8]): -5.4%
Activity [9]: Active
inhibition (MDCK-II [10]): -3.7%
cytotoxicity at 72 h, 1 µM [11]: -22.8%
Activity (HepG2 [12]): 20.3%
Ratio EC50 [13]: 1
inhibition at 5 min, 0.1 µM (hERG (KCNH2) [14]): 3.4%
inhibition (MDCK-II [15]): -4%
inhibition at 40 min, 10 µM (CYP2C9): 6.4%
inhibition at 5 min, 1 µM (hERG (KCNH2) [16]): 10.6%
cytotoxicity at 72 h, 30 µM [17]: 25.7%
inhibition at 50 min, 10 µM (CYP2C19): 18%
cytotoxicity at 72 h, 1 µM [18]: -1%
inhibition at 5 min, 10 µM (hERG (KCNH2) [19]): 13.3%
cytotoxicity at 72 h, 100 µM [20]: 16%
Activity (HepG2 [21]): -1.7%
inhibition at 0.5 h, 10 µM (CYP1A2): 5.2%
inhibition at 40 min, 10 µM (CYP2D6): 6.6%
cytotoxicity at 72 h, 100 µM [22]: 6.3%
inhibition at 0.5 h, 10 µM (CYP3A4): 35.9%
Ratio EC50 [23]: 1
Ratio EC50 [24]: 1
cytotoxicity at 72 h, 30 µM [25]: 13.1%
